Bioassay records from PubChem.
Most compounds without a hit are left out; they make up all but 3.7% or so of the library.
14-3-3 Bad PPI – disrupts binding of bovine 14-3-3 zeta to phospho-Bad peptide; P63103; TR-FRET 14-3-3zeta/Dy647-pBad peptide displacement, 1 h; inhibition, % at 21.7 µM; 220,000 tested, 0.71% active;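 active = inhibition above about 70%, limit read from the data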
EBV gp42 block – inhibitors of Epstein-Barr virus glycoprotein 42; Q1HVG2; Fluorescence polarization binding assay, mP read-out; inhibition, % (tested at 21.74 µM); 220,000 tested, 0.42% active; AID 1085; in the data active = inhibition above about 50%
RBBP9 inhibitor – blocks human serine hydrolase RBBP9 | recombinant RBBP9, FP-Rh probe fluorescence polarization | inhibition, % at 7.94 µM | AID 1515 | O75884 | 220,000 tested, 0.2% active;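 active = inhibition above the campaign mean of all tested compounds plus 3 SD, cut at about 14% in these data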
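Measured by: FP readout at 525/598 nm; material: recombinant human RBBP9; also added: Serine-hydrolase probe FP-Rh, 375 nM pre-mixing; medium: Tris buffer pH 8.0, NaCl, Pluronic; replication: one well per compound; doses: one concentration, 7.94 µM nominal, 0.794% DMSO; timing: preincubation 30 min plus labeling 45 min at 25 °C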
WT yeast gro inh – growth inhibition of WT yeast, mitochondrial fusion screen; mitochondrial fusion phenotypic screen, WT strain; inhibition, % at 10 µM; 190,000 tested, 2.1% active; AID 1362; in the data active = inhibition above about 58%; tested in S. cerevisiae
eIF4E 4G PPI – inhibitors of eIF4E and eIF4G interaction in translation initiation; P63073+Q04637; TR-FRET eIF4E-eIF4GI(517-606) binding, 2 h; inhibition, % at 21.7 µM; 220,000 tested, 0.37% active; AID 782
NCF1 inh – inhibitors of human p47phox binding; p47phox/p22phox peptide binding, fluorescence polarization, 2 h; inhibition, % at 24.7 µM; 220,000 tested, 0.53% active; AID 1274
Large screens that a line does not name were inactive; [ ] = dose if it differs, or a comment.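 Rule for the calls, unless noted: active = inhibition above about 30% (limit read from the data); inactive = the rest.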

O=C(NCc1ccccc1Cl)C(=O)NCC(c1ccco1)N1CCOCC1 (stereo not drawn)	none
Cc1c(NC(=O)CSCc2c(F)cccc2Cl)c(=O)n(-c2ccccc2)n1C	none
Cc1cccc(NC(=O)c2ccc(N3CCCCC3)c([N+](=O)[O-])c2)n1	WT yeast gro inh 78.1
CCOC(=O)C1=C(C)NC(C)=C(C(=O)OC)C1c1cccc(Cl)c1Cl (stereo not drawn)	WT yeast gro inh 64
NC(=O)CSc1cn(Cc2ccccc2)c2ccccc12	none
CC(CN1CCN(C)CC1)OC(=O)c1ccccc1 (stereo not drawn)	14-3-3 Bad PPI 71.1
NC1=NC(c2ccccc2)=NC1(NC(=O)c1ccccc1)C(Cl)Cl (stereo not drawn)	none (no result: WT yeast gro inh)
C/C=C/c1ccc(OCCCCn2cncn2)c(OC)c1	14-3-3 Bad PPI 75.4
CCOC(=O)C1CCCCN1Cc1cccc(OC)c1OC (stereo not drawn)	14-3-3 Bad PPI 75.8
O=C1CC(=O)N(CCNc2ncc(C(F)(F)F)cc2Cl)C(=O)N1	none
COc1ccc(N/C=C/C(=O)c2ccc(Oc3ncccn3)cc2)cc1	WT yeast gro inh 70
COc1ccc(OC)c(-c2csc(NC(=O)CSc3ccc(Br)cc3)n2)c1	none
COc1ccc(C2/C=C\CN(C(=O)c3ccccc3)[C@H](Cc3ccccc3)C(=O)N2Cc2ccc(F)cc2)cc1 (stereo partly drawn)	eIF4E 4G PPI 60 (no result: RBBP9 inhibitor, WT yeast gro inh)
CCOC(=O)c1nc(-c2ccccc2)sc1C(C)=O	none (no result: WT yeast gro inh)
Cc1cc(C)c(S(=O)(=O)/N=C2/C=C(SCC(=O)O)C(=O)c3ccccc32)cc1C	14-3-3 Bad PPI 70, WT yeast gro inh 66
OCCN(CCO)c1nc(N2CCCCC2)c2nc(N(CCO)CCO)nc(N3CCCCC3)c2n1	EBV gp42 block 135
CN(C)C(=O)CSc1nnc(CCNC(=O)OC(C)(C)C)o1	none (no result: 14-3-3 Bad PPI, eIF4E 4G PPI)
C(=C\c1ccccc1)/CSc1nnc(-c2ccncc2)n1Cc1ccco1	none
Cc1cc(NC(=O)C2CC(=O)N(c3ccccc3)C2)no1 (stereo not drawn)	none
O=C(c1ccc(Cl)cc1)N1CCC(O)(CSc2ccc(Cl)cc2Cl)CC1	WT yeast gro inh 71
Cc1ccccc1S(=O)(=O)c1c(C)cc(C)n(CC(C)C)c1=O	WT yeast gro inh 68
Cc1ccc(SC(=O)c2c(C)noc2-c2cc(C)on2)cc1	none (no result: WT yeast gro inh)
CCN(Cc1ccccc1)C(c1ccc(C(F)(F)F)cc1)c1nnnn1C(C)(C)C (stereo not drawn)	WT yeast gro inh 73
CCCCC(CC)C(=O)Nc1ccc(C)c(O)c1 (stereo not drawn)	none
CO/N=C/C(C#N)c1ncc(C(F)(F)F)cc1Cl (stereo not drawn)	eIF4E 4G PPI 83.3 (no result: WT yeast gro inh)
O=C(Nc1ccccc1N1CCOCC1)c1cccnc1Cl	none
COc1ccc(-c2ccc3c(N)c(C(=O)NC(C)C)sc3n2)cc1OC	none (no result: WT yeast gro inh)
CCOC(=O)C1=C(c2cccc(Oc3ccccc3)c2)NC(=S)NC1C (stereo not drawn)	WT yeast gro inh 64
COc1ccc(C(=O)Nc2ccc3oc(Cc4ccc(Cl)cc4)nc3c2)cc1OC	eIF4E 4G PPI 53
O=c1c2c(nc(NCCO)n1CC1CCCCC1)-c1ccccc1CC21CCCC1	WT yeast gro inh 69
CCOc1ccc(NC(=S)NC(C)CCc2ccccc2)cc1 (stereo not drawn)	WT yeast gro inh 61.1
CCOC(=O)c1cc2c(ccn2C)n1Cc1cc(C)ccc1C	WT yeast gro inh 67.2
COc1ccc(NC(=O)c2cccnc2N2CCOCC2)cc1	none
Cc1ccc(NC(=O)CCSc2nnc(C)s2)cc1	none
COc1cc(SSc2cc(OC)cc([N+](=O)[O-])c2N)c(N)c([N+](=O)[O-])c1	none (no result: WT yeast gro inh)
COc1ccc(/C=N/Nc2cc(N3CCCC3)nc(N3CCCC3)n2)cc1	WT yeast gro inh 75.1
O=C(N/N=C/c1cccnc1)c1cccc(S(=O)(=O)Nc2cccc(Cl)c2)c1	none
O=C(Nn1c(C2CCCCC2)nc2ccccc2c1=O)c1cc(Cl)ccc1[N+](=O)[O-]	none
Cc1cccc(-n2ncc3c(N4CCCC4)ncnc32)c1	none
COc1ccc(/C=C/c2nc3ccccc3n2Cc2ccccc2OC)cc1	WT yeast gro inh 75
N=C1/C(=C/c2cccn2-c2ccc([N+](=O)[O-])cc2)C(=O)N=C2SC=CN12	none
COc1ccc(-c2ccc3c(N)c(C(=O)c4ccc(OC)c(OC)c4)sc3n2)cc1	14-3-3 Bad PPI 86[fluorescence artefact?]
CCOC(=O)C1=C(C)C(c2cccc(Oc3ccccc3)c2)NC(=S)N1 (stereo not drawn)	WT yeast gro inh 66
OC(CNCc1ccccc1)c1ccccc1 (stereo not drawn)	none (no result: WT yeast gro inh)
Cc1ccc(C2=Nc3ccc(Br)cc3C(c3ccncc3)=NN2)cc1	none
C=CCn1c(SCC(=O)Nc2cccc(C(=O)OC)c2)nnc1C(C)NC(=O)c1cccs1 (stereo not drawn)	WT yeast gro inh 83
Cc1cccc(C)c1-n1cccc1/C=C1\SC(=S)N(c2cccc(C(=O)O)c2)C1=O	WT yeast gro inh 84
COc1ccc(Cl)cc1C(=O)CSc1nnnn1C1CCCCC1	WT yeast gro inh 72.3
O=C(NCCSc1ccccn1)c1ccc(Cl)cc1	none
Cn1cc([N+](=O)[O-])c(C(=O)Nc2ccc(-c3nc4ccccc4o3)cc2)n1	none (no result: WT yeast gro inh)
COCc1cc(C)nc(N/N=C/c2ccc(-c3ccc(Cl)cc3[N+](=O)[O-])o2)c1C#N	14-3-3 Bad PPI 85.9, NCF1 inh 40.2
Cc1ccc(NC(=O)NCCCl)cc1S(=O)(=O)N1CCOCC1	none (no result: WT yeast gro inh)
N#Cc1ccccc1OCC(=O)OCC(=O)N1CCN(C(=O)c2ccco2)CC1	none
Cc1c2ccccc2nc2c(F)c(NCCO)c(F)c(F)c12	EBV gp42 block 186.7
C=CCn1c(SCc2csc(C)n2)nc2sc3c(c2c1=O)CCCC3	WT yeast gro inh 70
COc1ccc(OC)c2[nH]c(=O)c(CCNC(=O)c3cccs3)cc12	none
CCN(CC)c1ccc(NC(=O)Nc2ccccc2C(F)(F)F)cc1	WT yeast gro inh 63
O=C(N/N=C/c1ccncc1)c1cccc(S(=O)(=O)Nc2ccc(Cl)cc2)c1	eIF4E 4G PPI 92.4 (no result: WT yeast gro inh)
Cc1c(C(=O)NCCSCc2cccc(C(F)(F)F)c2)cnn1-c1ccc(F)cc1	none (no result: WT yeast gro inh)
Cc1ccc(NC(=O)NCC2CCN(Cc3cccc(Cl)c3)CC2)c(Cl)c1	none
Cc1cc(C)nc(/N=c2/ssnc2Cl)c1	WT yeast gro inh 63.1
O=C1Nc2ccc(Br)cc2C12NNc1ccccc1O2 (stereo not drawn)	WT yeast gro inh 88
O=C(c1c[nH]c2ccc(S(=O)(=O)N3CCOCC3)cc2c1=O)N1CCCC1	none
